ChEMBL document CHEMBL2396601, “Synthesis and antiprotozoal activity of dicationic m-terphenyl and 1,3-dipyridylbenzene derivatives” (J Med Chem, 2013)
Activity calls are given as the source filed them. The rule behind the calls is not given here.

Columns and labels:
Plasmodium falciparum = test: Antiprotozoal activity against chloroquine-resistant Plasmodium falciparum K1 after 48 hrs by [3H]-hypoxanthine incorporation assay; assay type: functional, organism-based; details: Plasmodium falciparum, K1
Trypanosoma cruzi = test: Antiprotozoal activity against intracellular amastigote form of Trypanosoma cruzi Tulahuen C2C4 expressing LacZ infected in rat L6 cells after 48 hrs; assay type: functional, organism-based; details: Tulahuen C2C4, L6, 48 h
Summary of the method: (§1)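 Uses T. b. rhodesiense STIB900, T. cruzi Tulahuen C2C4 LacZ intracellular amastigotes, or L6 rat myoblasts depending on line.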

[1] = tested on: Trypanosoma brucei rhodesiense; test: Antiprotozoal activity against Trypanosoma brucei rhodesiense STIB900 after 72 hrs by Alamar Blue assay; assay type: functional, organism-based; details: Trypanosoma brucei, STIB900, 72 h; summary of the method: as §1
[2] = tested on: Trypanosoma brucei rhodesiense; test: Antiprotozoal activity against Trypanosoma brucei rhodesiense STIB900 infected in NMRI mouse assessed as host mean survival days at 5 mg/kg, ip qd for 4 days; assay type: functional; details: route intraperitoneal
Summary of the method: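 Acute-stage HAT mouse model infected with STIB900. Cure means survival to 60 days after infection with no parasitemia relapse. Mean survival days are counted from infection and use every mouse: relapsed mice, plus cured mice entered as >60 days.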

L6 = test: Cytotoxicity against rat L6 cells after 72 hrs by Alamar Blue assay; assay type: cell-based; details: L6, 72 h; summary of the method: as §1
[3] = Selectivity index, ratio of IC50 for rat L6 cells to IC50 for Plasmodium falciparum K1; assay type: toxicity, cell-based; details: for selectivity ratio: L6 cells, read-out: Ratio IC50
Summary of the method: (§2)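 Selectivity index is IC50 against L6 rat myoblast cells divided by IC50 against the named parasite.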

[4] = Selectivity index, ratio of IC50 for rat L6 cells to IC50 for Trypanosoma brucei rhodesiense STIB900; assay type: toxicity, cell-based; details: for selectivity ratio: L6 cells, read-out: Ratio IC50; summary of the method: as §2
[5] = Selectivity index, ratio of IC50 for rat L6 cells to IC50 for Trypanosoma cruzi Tulahuen C2C4; assay type: toxicity, cell-based; details: read-out: Ratio IC50; summary of the method: as §2
[6] = tested on: Trypanosoma brucei rhodesiense; test: Antiprotozoal activity against Trypanosoma brucei rhodesiense STIB900 infected in NMRI mouse assessed as reduction of parasitemia relapse at 5 mg/kg, ip qd for 4 days; assay type: functional, organism-based; parameters: dose 5 mg/kg
Summary of the method: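 Mouse model of acute (early) stage HAT with T. b. rhodesiense STIB900, groups of 4 mice. Amidines dosed intraperitoneally, 4 daily doses of 5 mg/kg or single doses; prodrugs dosed orally, 4 daily doses of 25 mg/kg. Cure means survival to 60 days after infection with no parasitemia relapse. Mean survival days counts all mice, with cured mice scored as >60 days.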

Leishmania amazonensis = test: Antiprotozoal activity against intracellular amastigote form of Leishmania amazonensis infected in CD1 mouse macrophages after 72 hrs by […]; assay type: functional, organism-based

Structure (SMILES)	IC50 (Plasmodium falciparum)	IC50 (Trypanosoma cruzi)	IC50 [1]	MSD [2]	IC50 (L6)	selectivity ratio [3]	selectivity ratio [4]	selectivity ratio [5]	Activity [6]	IC50 (Leishmania amazonensis)	Ratio IC50 ([4]; l6)	Ratio IC50 ([3]; l6)
N=C(N)c1ccc(-c2ccc(-c3ccc(C(=N)N)cc3)o2)cc1 [FURAMIDINE]	0.014 µM	23.3 µM	0.003 µM	>46 days								
N=C(N)c1ccc(OCCCCCOc2ccc(C(=N)N)cc2)cc1 [PENTAMIDINE]				>38 days								
C[C@@H]1CC[C@H]2[C@@H](C)C(=O)O[C@@H]3O[C@@]4(C)CC[C@@H]1[C@]32OO4 [ARTEMISININ]	0.004 µM				150 µM	34900						
N=C(N)c1ccnc(-c2cccc(-c3cc(C(=N)N)ccn3)c2)c1	0.077 µM	> 150 µM	1.17 µM		> 150 µM	> 1940	> 128					
COc1cc(-c2ccc(C(=N)N)cc2)cc(-c2ccc(C(=N)N)cc2)c1.Cl.Cl	0.048 µM	59.1 µM	0.005 µM	>38 days	33 µM	693	7270	< 1				
Cl.Cl.N=C(N)c1ccc(-c2cc(N)cc(-c3ccc(C(=N)N)cc3)c2)cc1	0.136 µM	149 µM	0.004 µM	>35 days	> 150 µM	> 1100	> 39800	> 1	inactive			
Cl.Cl.Cl.N=C(N)c1ccc(-c2cc(Cl)cc(-c3ccc(C(=N)N)cc3)c2)cc1	0.039 µM	65.5 µM	0.031 µM	15.25 days	21.9 µM	561	700	< 1	inactive			
CC1(C)CN=C(c2ccc(-c3cccc(-c4ccc(C5=NCC(C)(C)CN5)cc4)c3)cc2)NC1	0.002 µM	151 µM	0.14 µM		122 µM	49300	871	< 1				
N=C(N)c1ccc(-c2cc(Cl)cc(-c3cccc(C(=N)N)c3)c2)cc1	0.01 µM	46.6 µM	0.097 µM		12.7 µM	1250	130	< 1				
Nc1nc(N)nc(Nc2ccc([As]3SCC(CO)S3)cc2)n1 (stereo not given) [MELARSOPROL]				>60 days					Active			
CCN(CC)CCCC(C)Nc1ccnc2cc(Cl)ccc12 (stereo not given) [CHLOROQUINE]					76.5 µM							
N=C(N)c1cncc(-c2cccc(-c3cncc(C(=N)N)c3)c2)c1	0.058 µM	> 150 µM	0.527 µM		> 150 µM	> 2580	> 285					
C[C@@H]1[C@H](O)[C@@H](C)/C=C/C=C/C=C/C=C/C=C/C=C/C=C/[C@H](O[C@@H]2O[C@H](C)[C@@H](O)[C@H](N)[C@@H]2O)C[C@@H]2O[C@](O)(C[C@@H](O)C[C@@H](O)[C@H](O)CC[C@@H](O)C[C@@H](O)CC(=O)O[C@H]1C)C[C@H](O)[C@H]2C(=O)O [AMPHOTERICIN B]										0.124 µM		
Cl.Cl.N=C(N)c1ccc(-c2cc(-c3ccc(C(=N)N)cc3)cc([N+](=O)[O-])c2)cc1	0.018 µM	57.2 µM	0.02 µM	20 days	> 150 µM	> 8380	> 7480	> 2	inactive			
O=C(Cn1ccnc1[N+](=O)[O-])NCc1ccccc1 [BENZNIDAZOLE]		1.3 µM			> 150 µM			115				
CC1(C)CN=C(c2ccc(-c3cc(-c4ccc(C5=NCC(C)(C)CN5)cc4)cc([N+](=O)[O-])c3)cc2)NC1	0.003 µM	> 150 µM	0.692 µM		> 150 µM	> 46800	> 217					
N=C(N)c1cccc(-c2cc(Cl)cc(-c3cccc(C(=N)N)c3)c2)c1	0.033 µM	50.2 µM	0.044 µM		30.9 µM	944	709	< 1				
c1cc(C2=NCCN2)cc(-c2cccc(-c3cccc(C4=NCCN4)c3)c2)c1	0.619 µM	20.4 µM	1.6 µM		31.7 µM	51	20	2				
CC(=O)O.N=C(N)c1ccc(-c2cccc(-c3ccc(C(=N)N)cn3)c2)nc1	0.045 µM	> 150 µM	0.022 µM	>60 days	> 150 µM						> 6856	> 3339
Cl.Cl.N=C(N)c1cccc(-c2cccc(-c3cccc(C(=N)N)c3)c2)c1	0.038 µM	35 µM	0.055 µM	18.5 days	125 µM	3320	2270	4	inactive			
CC(C)NC(=N)c1cccc(-c2cccc(-c3cccc(C(=N)NC(C)C)c3)c2)c1	0.031 µM	141 µM	0.617 µM		> 150 µM	> 4190	> 243	> 1				
Cl.Cl.N=C(N)c1ccc(-c2cc(O)cc(-c3ccc(C(=N)N)cc3)c2)cc1	0.038 µM	> 150 µM	0.004 µM	>41.25 days	> 150 µM	> 3950	> 37500	< 1				
Cl.Cl.N=C(N)c1ccc(-c2cccc(-c3cccc(C(=N)N)c3)c2)cc1	0.015 µM	27.1 µM	0.052 µM	34.75 days	28.5 µM	1950	544	1	inactive			
CC1(C)CN=C(c2cccc(-c3cccc(-c4cccc(C5=NCC(C)(C)CN5)c4)c3)c2)NC1	0.006 µM	45.4 µM	0.809 µM		56.6 µM	9500	70	1				
COc1cc(-c2cccc(C(=N)N)c2)cc(-c2cccc(C(=N)N)c2)c1.Cl.Cl	0.028 µM	55.9 µM	0.029 µM	10 days	137 µM	4960	4700	2	inactive			
Cl.Cl.c1cc(-c2ccc(C3=NCCN3)cc2)cc(-c2ccc(C3=NCCN3)cc2)c1	0.073 µM	18.9 µM	0.068 µM	9.25 days	2.55 µM	35	37	< 1	inactive			
CC(C)NC(=N)c1ccc(-c2cccc(-c3ccc(C(=N)NC(C)C)cc3)c2)cc1.Cl.Cl	0.016 µM	> 150 µM	0.047 µM	13.5 days	102 µM	6580	2160	< 1	inactive			
